Columns and labels:
[1] = tested on: woodchuck hepatitis virus (WHV); assay: Efficacy study in WHV-positive woodchucks; type: in vivo
Method in brief: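 Adult chronically WHV-infected woodchucks of both sexes (serum WHV DNA, WHsAg and WHeAg positive; anti-WHs and anti-WHe negative) stratified into four groups, n = 5. Daily oral nucleoside analogue (0.1 mg/kg/day) or PBS vehicle in diet for 4 weeks. Then 12 weeks adding weekly oral TLR7 agonist (5.0–30.0 mg/kg/week) or carboxymethyl cellulose/tween-80 vehicle. Then 4 weeks daily drug only, followed to week 36. Serum WHsAg and anti-WHs by enzyme immunoassay. WHeAg and anti-WHe by cross-reactive ELISA OD.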

serum IP-10, IL-6, TNF-α = assay: Mouse PD study: serum cytokines after single oral dose; type: in vivo, C57BL/6 mice; details: serum at 3 hours
Method in brief: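 Female C57BL/6 mice, 7-8 weeks old, given a single oral dose of test compound at 0.3, 3, 30 or 300 mg/kg. Bled at 3 hours. Serum IP-10, IL-6 and TNF-α quantified as pg/mL, reported as mean ± SD.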

[2] = mice; cited from earlier work
[3] = cited from earlier work
[4] = cited from earlier work; remark: listed apart in the source
OAS1 transcript in blood = details: woodchuck model; cited from earlier work

SMILES | woodchucks with recrudescence of WHV replication after drug withdrawal ([1]; Group 1) | animals with undetectable serum WHeAg during the study ([1]; Group 1, n = 5) | animals with undetectable serum WHsAg during the study ([1]; Group 1, n = 5) | elicitation of anti-WHs antibodies ([1]; monotherapy (Groups 1 and 2)) | serum IL-6 level relative to APR002 (serum IP-10, IL-6, TNF-α; high oral doses) [fold] | serum TNF-α level relative to APR002 (serum IP-10, IL-6, TNF-α; high oral doses) [fold] | slope of serum IP-10 dose response (serum IP-10, IL-6, TNF-α; single oral dose 0.3-300 mg/kg) | volume of distribution [2] | clearance in mouse liver microsomes [3] | clearance in human liver microsomes [4] | fold change in blood OAS1 (OAS1 transcript in blood) [fold]
C=C1[C@H](CO)[C@@H](O)C[C@@H]1n1cnc2c(=O)[nH]c(N)nc21 [ETV, entecavir] | all five | five | four | did not occur in any animal |  |  |  |  |  |  | 
CCCCOc1nc(N)c2c(n1)N(Cc1cccc(CN3CCCC3)c1)CC(=O)N2 [GS-9620] |  |  |  |  | > 6 | > 4 | 2.8 | high volume of distribution | fast clearance | fast clearance | 5
